# Laboratory results published in ChEMBL document CHEMBL1147524, “Modified norcantharidins; synthesis, protein phosphatases 1 and 2A inhibition, and anticancer activity” (Bioorg Med Chem Lett, 2004).
# Assays:
# [1] = system: A2780; assay: 50% growth inhibition of A2780 (Human ovarian carcinoma) cell line compared with untreated control cells; format: functional
# In short: (§1)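 MTT assay in cells in logarithmic growth, plated in triplicate at 2,500–3,500 cells/well and grown 24 h before test agent was added (day 0). Cultures at 37 °C, 5% CO₂, in media with 10% foetal bovine serum, penicillin, streptomycin and glutamine. Agents were dissolved in DMSO as 5 mM stocks. Absorbance was read at 540 nm. GI50 was taken from the optical density difference between day 0 and the end of drug exposure.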
# [2] = system: G-401; assay: 50% growth inhibition of G401 (human kidney carcinoma) cell line compared with untreated control cells; format: functional; in short: as §1
# [3] = Inhibitory activity against protein phosphatase 2A from human red blood cells
# In short: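 Purified PP2A (0.3 mU/well) was preincubated 10 min with inhibitor in 50 mM Tris–HCl, pH 7.0, with CaCl₂. The reaction was started with hexapeptide substrate […] (200 μM), run 60 min at room temperature, and stopped with malachite green. A650 was read after 10 min. IC50 came from dose–response curves as the mean of three independent replicates.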
# [4] = system: HT-29; assay: 50% growth inhibition of HT-29 (human colorectal carcinoma) cell line compared with untreated control cells; format: functional; in short: as §1
# [5] = system: L1210; assay: 50% growth inhibition of L1210 (murine leukemia) cell line compared with untreated control cells; format: functional; conditions: Mus musculus; in short: as §1
# [6] = system: NCI-H460; assay: 50% growth inhibition of H460 (human lung carcinoma) cell line compared with untreated control cells; format: functional; in short: as §1
Structure (SMILES),GI50 [1],IC50 [3],GI50 [4],GI50 [5],GI50 [6],GI50 [2]
COC(=O)C1C(C(=O)Nc2ccc(Cl)cc2)[C@H]2CC[C@@H]1O2 (stereo not given in full),98 µM,> 100 µM,> 100 µM,> 100 µM,> 100 µM,> 100 µM
COC(=O)c1cccc(NC(=O)C2C(C(=O)O)[C@@H]3C=C[C@H]2O3)c1 (stereo not given in full),97 µM,12 µM,> 100 µM,> 100 µM,> 100 µM,> 100 µM
CCOC(=O)c1ccc(NC(=O)C2C(C(=O)O)[C@@H]3C=C[C@H]2O3)cc1 (stereo not given in full),83 µM,21 µM,> 100 µM,> 100 µM,> 100 µM,> 100 µM
CC(=O)NC[C@@]12C=C[C@@H](O1)C1C(=O)OC(=O)[C@H]12 (stereo not given in full),98 µM,> 100 µM,> 100 µM,> 100 µM,> 100 µM,> 100 µM
O=C1OC(=O)C2C1[C@@H]1CC[C@H]2O1 (stereo not given in full),39 µM,0.96 µM,33 µM,13 µM,50 µM,35 µM
C[C@@]12C(=O)OC(=O)[C@]1(C)[C@H]1CC[C@@H]2O1 [CANTHARIDIN],10 µM,0.6 µM,6.4 µM,15 µM,4.3 µM,3.5 µM

# Continued by falling GI50 [1], values first:
GI50 [1],IC50 [3],GI50 [4],GI50 [5],GI50 [6],Structure (SMILES),GI50 [2]
95 µM,> 100 µM,> 100 µM,> 100 µM,> 100 µM,CC(=O)NC[C@@]12CC[C@@H](O1)C1C(=O)OC(=O)[C@H]12 (stereo not given in full),> 100 µM
90 µM,7.7 µM,> 100 µM,> 100 µM,> 100 µM,COC(=O)c1cccc(NC(=O)C2C(C(=O)O)[C@@H]3CC[C@H]2O3)c1 (stereo not given in full),> 100 µM
88 µM,> 100 µM,89 µM,> 100 µM,> 100 µM,CN.CNC(=O)C1C(C(=O)O)[C@@H]2C=C[C@H]1O2 (stereo not given in full),> 100 µM
85 µM,> 100 µM,> 100 µM,> 100 µM,> 100 µM,N#CC[C@]12C=C[C@H](O1)[C@@H]1C(=O)OC(=O)C12 (stereo not given in full),> 100 µM
82 µM,7 µM,> 100 µM,> 100 µM,> 100 µM,O=C(O)c1cccc(NC(=O)C2C(C(=O)O)[C@@H]3C=C[C@H]2O3)c1 (stereo not given in full),> 100 µM
81 µM,> 100 µM,> 100 µM,> 100 µM,> 100 µM,"O=C(O)C1C(C(=O)OCc2ccccc2)[C@H]2CC[C@@H]1O2 (single isomer, unassigned)",> 100 µM
80 µM,9.2 µM,> 100 µM,> 100 µM,> 100 µM,CCOC(=O)c1ccc(NC(=O)C2C(C(=O)O)[C@@H]3CC[C@H]2O3)cc1 (stereo not given in full),> 100 µM
40 µM,3.2 µM,49 µM,48 µM,41 µM,CN(C)C(=O)C1C(C(=O)O)[C@@H]2C=C[C@H]1O2.CNC (stereo not given in full),25 µM
30 µM,13 µM,57 µM,49 µM,43 µM,O=C(OC[C@H]1C[C@@H]2O[C@H]1[C@H]1C(=O)OC(=O)[C@H]12)c1ccccc1,53 µM
